Hits are enriched below; roughly 2.3% of the tested compounds scored in any of these assays.
TRPC4 block – inhibitors of mouse TRPC4 channel, primary screen, Fluo4 calcium, HEK293 TRPC4beta/mu-opioid cells; Short transient receptor potential channel 4 (Mus musculus), Q9QUQ5; DAMGO-evoked Fluo4 calcium flux; hits give low values; B-score at 10 µM; hit rate 0.39% among 300,000; AID 2247, 2010;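 active = B-score over 3 SD under the library average, no early fluorescence shift, positive overall ratio signal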
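Assay system: Stable TRPC4beta/mu-opioid receptor HEK293 cells | Reagent: DAMGO in two steps, submaximal then maximal | Compound dosing: Single concentration per test compound | Signal: Fluo4 Ca2+ flux fluorescence | Evaluation: Per-well B score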
TRPC4 potent – positive allosteric modulators of TRPC4, primary screen, cell-based, mouse TRPC4beta, HEK293 mu-opioid, Fluo-4 calcium; Short transient receptor potential channel 4 (Mus musculus), Q9QUQ5; DAMGO EC20, Fluo-4 Ca2+ flux; hits give high values; B-score at 10 µM; hit rate 0.42% among 310,000;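 active = B-score of calcium response area above 5 SD of library B-scores, with initial fluorescence ratio within 5 SD of library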;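 note: B-score of integrated fluorescence ratio over time as area under calcium response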
TRPC4 act – activators of mouse TRPC4 channel, primary screen, Fluo4 calcium, HEK293 TRPC4beta/mu-opioid cells; Short transient receptor potential channel 4 (Mus musculus), Q9QUQ5; Fluo4 calcium fluorescence; hits give high values; B-score at 10 µM; hit rate 0.49% among 310,000; AID 2237, 2010;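 active = B-score above 5 SD of library B-scores, and initial fluorescence ratio not above library mean plus 5 SD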;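 note: positive B-score marks a calcium rise read as TRPC4 activation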
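Assay system: HEK293 cells stably co-expressing mouse TRPC4beta and mu-opioid receptor / Timing: Fluo4 dye loading 45 min at room temperature, 110 s recording / Signal: Fluo4 calcium-sensitive dye fluorescence, kinetic, 1 Hz baseline / Read-out: integrated baseline-normalised fluorescence ratio, converted to per-well B score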
TRPC6 inh – mouse TRPC6 channel inhibitors, primary screen, cell-based, HEK293, membrane potential dye; AID 2553, 2010; hit rate 1.1% among 310,000; ACh-evoked depolarization; hits give low values; B-score at 10 µM; Short transient receptor potential channel 6 (Mus musculus), Q61143;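 active = B-score under library mean minus 3 SD, initial fluorescence not abnormally high, positive integrated signal ratio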;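 note: B-score derived from integrated fluorescence ratio over the kinetic read; more negative B-score means stronger inhibition of depolarization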
TRPC6 activator – mouse TRPC6 channel activators, primary screen, cell-based, HEK293, membrane potential dye. B-score at 10 µM. hit rate 0.13% among 310,000. HEK293-TRPC6 membrane potential dye fluorescence; hits give high values;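 active = B-score of the integrated fluorescence ratio above library mean plus 3 SD, and starting fluorescence ratio within library mean plus 5 SD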;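 note: higher score means more depolarization so channel activation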
TRPC4 spec 2 – second selectivity test of TRPC6 inhibitors: effect on mouse TRPC4; shares compounds with TRPC6 inh; HEK293 TRPC4/MOR, membrane potential dye fluorescence; channel activated by saturating DAMGO dose; inhibition, % at 10 µM; hit rate 42% among 920;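 active = compounds whose fluorescence signal differed from control wells by over 3 SD, either direction, in both duplicate plates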
TRPC4 spec – mouse TRPC4 modulation by TRPC6 hits, confirmation, selectivity assay for TRPC6 inhibitor project, cell-based, HEK293 TRPC4/mu-opioid, membrane potential dye; shares compounds with TRPC6 inh; activity change, negative = inhibition, % at 10 µM; hit rate 61% among 920; membrane potential fluorescence;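 active = rise or fall in signal beyond 3 SD of buffer-only wells in both replicate plates, either sign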;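 note: integrated kinetic ratio of fluorescence range over baseline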
HEK293 MPD ctr 2-1 – nonspecific membrane potential effects, parental HEK293, confirmation, counter-screen for TRPC6 inhibitor project, cell-based, second counter screen; shares compounds with TRPC6 inh; parental HEK293 membrane potential dye fluorescence; maximal acetylcholine challenge after compound addition; signal change vs control, % at 10 µM; hit rate 31% among 920; AID 2779, 2010;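 active = membrane potential signal moving either way by over 3 SD of the maximum-effect control, in both duplicate plates, meaning non-specific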
HEK293 MPD ctr-1 – membrane potential modulation in parental HEK293, confirmation, counter-screen for TRPC6 inhibitor project, cell-based. shares compounds with TRPC6 inh. parental HEK293 membrane potential dye fluorescence. membrane potential signal change, % at 10 µM. hit rate 60% among 920. AID 2780, 2010;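 active = membrane potential signal shifting up or down by more than 3 SD of buffer-only wells, on both duplicate plates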
HEK293 MPD ctr-2 – parental HEK293 membrane potential modulation, confirmation, counter-screen for TRPC6 modulator project, cell-based; shares compounds with TRPC6 inh; membrane potential dye fluorescence; membrane potential signal change, % at 10 µM; hit rate 51% among 2,400; AID 488924, 2010;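 active = membrane potential signal moves up or down beyond 5 SD from buffer-only wells, on both duplicate plates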
HEK293 MPD ctr 2-2 – second counter-screen for TRPC6 modulators: effect in parental HEK293 cells. shares compounds with TRPC6 inh. membrane potential dye fluorescence; after compound, maximal acetylcholine stimulation. inhibition, % at 10 µM. hit rate 14% among 2,400. AID 488926;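 active = membrane potential signal drops by more than 5 SD from the mean control signal, in both duplicate plates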;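 note: plate controls were acetylcholine ECmax control wells for no effect and buffer only wells for full effect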
TRPC4 ctr mod – TRPC4 modulation by TRPC6 hit compounds, confirmation, selectivity assay for TRPC6 modulator project, cell-based, HEK293 TRPC4/mu-opioid, membrane potential dye, mouse; percent change from control (negative = decrease, positive = increase), % at 10 µM; shares compounds with TRPC6 inh; hit rate 69% among 2,400; membrane potential fluorescence;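 active = membrane potential signal moved up or down beyond 5 SD of buffer control wells, in both duplicate plates, actives on both sides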;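 note: plate controls were assay buffer wells for no effect and DAMGO maximal-effect wells for full effect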
TRPC4/MOR inh 2 – second check of whether TRPC6 modulators also affect mouse TRPC4; shares compounds with TRPC6 inh; HEK293 TRPC4/mu-opioid, membrane potential dye fluorescence; stimulated with maximal-effect DAMGO; inhibition, % at 10 µM; hit rate 55% among 2,400;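 active = drop in membrane potential signal beyond 5 SD of the control wells in both duplicate plates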;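 note: TRPC4 counter screen for TRPC6 hits run under conditions tuned for TRPC6 not TRPC4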
TRPC6 block conf – mouse TRPC6 channel inhibitors, confirmation, HEK293 cells, membrane potential dye, duplicate; ACh-evoked depolarization; hit rate 43% among 3,300; shares compounds with TRPC6 inh; inhibition, % at 10 µM;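 active = fluorescence ratio falls more than 5 SD below the full-stimulation control mean, in both duplicate runs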;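 note: integrated fluorescence ratio of peak minus minimum over baseline after agonist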
TRPC6 act confirm – mouse TRPC6 channel activators, confirmation, HEK293 cells, membrane potential dye, duplicate; hit rate 11% among 2,800; HEK293-TRPC6 membrane potential dye fluorescence, FDSS; AID 488961, 2010; shares compounds with TRPC6 inh; activation, % at 10 µM;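 active = ratio signal rise beyond 5 SD above unstimulated control wells' mean, seen in both duplicate runs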;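 note: plate controls were buffer EC0 wells for no effect and acetylcholine ECmax response for full effect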
* hit, by the source's call; i = inactive; . = not tested or not shown.

SMILES | TRPC4 block | TRPC4 potent | TRPC4 act | TRPC6 inh | TRPC6 activator | TRPC4 spec 2 | TRPC4 spec | HEK293 MPD ctr 2-1 | HEK293 MPD ctr-1 | HEK293 MPD ctr-2 | HEK293 MPD ctr 2-2 | TRPC4 ctr mod | TRPC4/MOR inh 2 | TRPC6 block conf | TRPC6 act confirm
CN(C)CCCn1c2c(c(SCC(=O)Nc3cccc4ccccc34)nc1=O)CCCC2 | i | i | i | -5.3* | i | . | . | . | . | i | i | i | 46%* | i | i
Cn1cccc1CNC1CCCCC1 | i | i | i | i | i | . | . | . | . | . | . | . | . | . | .
CCC(COC(=O)Nc1cccc(C)c1)NC(=O)OCC(C)C (centres undefined) | i | i | i | -5.1* | i | . | . | . | . | i | i | i | i | i | i
CC(C)CN(CCNC(=O)CN1C(=O)COc2ccc(S(=O)(=O)N3CCC(C)CC3)cc21)CC(C)C | i | i | i | i | i | . | . | . | . | . | . | . | . | . | .
CCOC(=O)c1oc2ccccc2c1CN1CCN(C)CC1 | i | i | i | i | i | . | . | . | . | . | . | . | . | . | .
CCCCCCN1C=CC=C/C1=C/C=C(C#N)C#N | i | i | i | i | 26* | . | . | . | . | 370%* | i | 102%* | i | i | 118%*
CCOC(=O)c1c(-c2ccccc2)csc1NC(=O)/C(C#N)=C/c1ccc(OC)c(OC)c1 | i | i | i | i | i | . | . | . | . | . | . | . | . | . | .
CC(C)Cc1nnc(NC(=O)c2ccc3c(=O)n4c(nc3c2)CCC4)s1 | i | i | i | -7.7* | i | i | -15%* | i | -280%* | . | . | . | . | i | i

Compound activity as filed in PubChem.
